Assay outcomes from PubChem BioAssay.
RGS4 pot: potentiators or activators of RGS4; HEK293 M3R/inducible RGS4, carbachol calcium flux Fluo4; hits give low values; B-score at 10 µM; 310,000 tested, 0.92% active; AID 463111;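 active = B-score of the integrated calcium signal more than 4 SD below the library mean, with starting fluorescence not abnormally high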;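 also: negative B-score means reduced calcium response which marks RGS4 activation or potentiation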
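Reagent: ECmax carbachol challenge; Test system: M3R-expressing HEK293 line, RGS4 induced by doxycycline; Schedule: overnight RGS4 induction, 30 min dye load 37 °C, 20 min compound RT; Detection: calcium dye Fluo4 fluorescence; Read-out: Agonist-evoked peak-minus-minimum fluorescence over baseline, integrated ratio, B score.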
MrgX1 ag: activates human MrgX1 receptor signaling. MrgX1-HEK293 cells, Fluo-4 calcium fluorescence, agonist mode; hits give high values. Q96LB2. B-score at 10 µM. AID 588627. 310,000 tested, 0.44% active;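 active = calcium response B-score plate-corrected fluorescence ratio at least 3 library SD, with starting fluorescence B-score inside 5 SD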
Target sequence (Q96LB2 whole entry, looked up): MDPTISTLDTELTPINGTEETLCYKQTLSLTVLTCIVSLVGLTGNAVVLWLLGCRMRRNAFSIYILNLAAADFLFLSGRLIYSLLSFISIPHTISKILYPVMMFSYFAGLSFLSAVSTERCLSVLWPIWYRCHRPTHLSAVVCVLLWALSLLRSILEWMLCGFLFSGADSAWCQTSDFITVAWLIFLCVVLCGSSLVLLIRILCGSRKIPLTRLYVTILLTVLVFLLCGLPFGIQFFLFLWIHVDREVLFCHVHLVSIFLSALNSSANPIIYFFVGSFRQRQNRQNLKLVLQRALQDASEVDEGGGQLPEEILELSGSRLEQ
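Test system: Stable human MrgX1 HEK293 cell line | Schedule: Overnight plating before 1 h dye loading | Read-out basis: Baseline-normalised fluorescence change ratio, B-scored | Detection: Kinetic calcium dye fluorescence, Fluo-4 NW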
RGS4 block: human RGS4 inhibition | P49798 | HEK293 M3R/RGS4 inducible, Fluo-4 calcium flux; hits give high values; triggered by carbachol at its EC20 | B-score at 10 µM | 310,000 tested, 0.45% active | AID 463165;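 active = B-score, a plate-corrected calcium signal, over three deviations above library mean, with baseline fluorescence within five deviations of library mean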;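 also: RGS4 expression induced by doxycycline in cells with stable M3 receptor; B-score is computed from the integrated fluorescence ratio over baseline after carbachol; higher B-score means a larger calcium signal and so more RGS4 inhibition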
Target sequence (P49798 whole entry, looked up): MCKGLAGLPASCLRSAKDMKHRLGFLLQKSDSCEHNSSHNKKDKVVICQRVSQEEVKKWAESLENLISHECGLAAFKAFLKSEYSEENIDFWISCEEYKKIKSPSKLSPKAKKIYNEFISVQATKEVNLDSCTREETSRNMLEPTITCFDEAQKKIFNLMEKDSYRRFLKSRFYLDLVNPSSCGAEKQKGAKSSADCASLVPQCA
MrgX1 PAM: human MrgX1 positive allosteric modulation, primary screen; MrgX1-HEK293, Fluo-4 calcium flux, FDSS; hits give high values; AID 588675; B-score at 10 µM; 310,000 tested, 0.63% active;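 active = plate-corrected calcium response at least 3 library SD above typical, normal starting fluorescence, not activating the receptor alone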;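 also: compound read alongside a low EC10 to EC30 dose of BAM8-22 agonist; peak minus trough fluorescence over baseline measured at the second addition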
MrgX1 antagonist: blocks BAM8-22 activation of human MrgX1 receptor. Q96LB2. MRGX1-HEK293 calcium flux, Fluo-4, BAM8-22 antagonism; hits give low values. B-score at 10 µM. 310,000 tested, 1.3% active;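 active = calcium-response B-score plate-corrected more than 3 library SD below zero, starting fluorescence within 5 deviations, no agonist response on first addition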;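 also: peak minus trough fluorescence over baseline after final BAM8-22 challenge near maximal dose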
MrgX1 ant reconf: reconfirmed antagonist of human MrgX1 receptor signaling; shares compounds with MrgX1 antagonist; MrgX1-HEK293, BAM8-22 calcium flux, Fluo-4; hits give low values; remaining BAM8-22 calcium response % of control (hits give low values), % at 10 µM; 2,300 tested, 19% active; AID 602420;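 active = remaining agonist calcium response no higher than 100% minus 3 SD of agonist-only control wells, with starting fluorescence near control levels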;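 also: agonist BAM8-22 given at a near maximal EC90 to ECmax level; peak minus minimum fluorescence divided by baseline after agonist addition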
HEK293 Ca flux: counter-screen for MrgX1 antagonists: effect in parental HEK293 cells; shares compounds with MrgX1 antagonist; AID 624111; fluorescence ratio F(max-min)/F0 at 10 µM; 4,000 tested, 2% active; Fluo-4 calcium fluorescence, FDSS;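 active = duplicate-averaged calcium fluorescence ratio at least three times the standard deviation of buffer wells, a nonspecific response in parental cells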
HEK293 Ca counter: counter-screen for MrgX1 allosteric activators: effect in parental HEK293 cells; shares compounds with MrgX1 antagonist; parental HEK293 calcium flux, Fluo-4 fluorescence ratio; hits give high values; fluorescence ratio F(max-min)/F0 at 10 µM; 4,000 tested, 0.4% active; AID 624114;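 active = calcium fluorescence ratio, averaged over duplicates, at least 3 SD of the buffer-well ratio, meaning a nonspecific response in receptor-free cells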;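 also: untransfected parental HEK293 lacking MrgX1 used as counterscreen for MrgX1 allosteric activators; fluorescence change taken during the second addition on a kinetic imager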
HEK293 Ca cntr2: MrgX1 activator counter-screen hit in parental HEK293 cells. shares compounds with MrgX1 antagonist. Fluo-4 calcium fluorescence (FDSS); hits give high values. fluorescence ratio F(max-min)/F0 at 10 µM. 4,000 tested, 8.7% active;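 active = calcium fluorescence ratio at least three times the spread of buffer wells, meaning a non-specific response in parental cells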
* hit, by the source's call; i = inactive; . = no result given; ! = not active in a repeat. Hits are enriched below; roughly 3.5% of the tested compounds scored in any of these assays.

SMILES	RGS4 pot	MrgX1 ag	RGS4 block	MrgX1 PAM	MrgX1 antagonist	MrgX1 ant reconf	HEK293 Ca flux	HEK293 Ca counter	HEK293 Ca cntr2
O=c1[nH]c(CO)nc2c1oc1ccccc12	i	i	i	i	-6.74*	i	i	i	i
O=C(NC(=S)NCCN1CCOCC1)c1ccccc1Cl	i	i	i	i	-4.88*	i	i	i	i
O=[N+]([O-])c1ccccc1/C=N/N1CCN(c2ccc(Cl)cc2)CC1	i	i	i	i	i	.	.	.	.
COc1ccc(S(=O)(=O)N2CCCCC2)cc1C(=O)N1CCCC1	i	i	i	i	-5.6*	i	i	i	i
CC(=O)NC(CC(=O)NCCc1ccccc1)c1ccccc1 (stereo not drawn)	i	i	i	i	-4.9*	i	i	i	i
Cc1ccc(NC(=O)Nc2ccc(F)cc2)cc1Cl	i	i	i	i	-6.07*	71.2%*	i	i	i
O=c1c2ccccc2ncn1-c1ccc(Br)cc1[N+](=O)[O-]	i	i	i	i	i	.	.	.	.
COc1cc(C2=NOC(C(=O)Nc3ccc(C(C)=O)cc3)C2)cc(OC)c1OC (stereo not drawn)	i	i	i	i	i	.	.	.	.
Cc1ccc(Cn2nc(C)c(NC(=O)c3nn(C)cc3Cl)c2C)cc1	i	i	i	i	-10.2*	i	i	i	i
Cc1c(C)c2c(OCC(=O)Nc3ccc(CCO)cc3)cc3c(c2oc1=O)CCC(C)(C)O3	i	i	i	i	-6.19*	i	i	i	i
Cc1cc(C)c(C(N)=O)c(Nc2cccc(Cl)c2)n1	i	i	i	i	i	.	.	.	.
Cc1ccccc1OCC(=O)Nc1ccc2c(c1)OCO2	i	i	i	i	-4.54*	84.0%*	i	i	i
NS(=O)(=O)c1ccc(CNC(=O)/C=C/c2ccc(Cl)c(Cl)c2)cc1	i	i	i	i	i	.	.	.	.
Cc1nn(CCO)c2nc(-c3cccs3)cc(C(F)(F)F)c12	i	i	i	i	-9.49*	i	i	i	i
CC(C)CCn1c(O)c(N=Nc2ccccn2)c2ccccc21	i	i	i	i	i	.	.	.	.
Cc1cccc(NC(=O)CC(=O)Nc2cccc(C)c2)c1	i	i	i	i	i	.	.	.	.
CC1(C)CC(=O)C(C=Nc2cccnc2)=C(O)C1	i	i	i	i	-4.62*	i	i	i	i
Cc1cc(/C([O-])=C(/C(=S)Nc2ccc(F)cc2)[n+]2ccccc2)c(C)n1-c1ccc(F)cc1	i	i	i	i	i	.	.	.	.
COc1ccc(OC)c(NC(=O)CSc2nc(=O)n(CCN3CCOCC3)c3c2CCCC3)c1	i	i	i	i	i	.	.	.	.
Cc1ccc(C)c(N2CCN(S(=O)(=O)c3ccc4c(c3)C(C)(C)C(=O)N4C)CC2)c1	i	i	i	i	i	.	.	.	.
CCCCCCCc1n[nH]c(=S)n1Cc1ccccc1	i	i	i	i	i	.	.	.	.
COc1cc(NC(=O)c2nccnc2C(=O)O)cc(OC)c1	i	i	i	i	-6.02*	i	i	i	i
CCCCNC(=S)N/N=C1\C(=O)c2cccc3cccc1c23	i	i	i	i	i	.	.	.	.
CC1(c2ccc(C#N)cc2)NC(=O)N(CC(=O)Nc2cc(S(=O)(=O)N3CCOCC3)ccc2Cl)C1=O (stereo not drawn)	i	i	i	i	-7.33*	i	i	i	i
O=C(O)CCSc1ccc2ccccc2n1	i	i	i	i	-6.73*!	i	i	i	i
SMILES	RGS4 pot	MrgX1 ag	RGS4 block	MrgX1 PAM	MrgX1 antagonist	MrgX1 ant reconf	HEK293 Ca flux	HEK293 Ca counter	HEK293 Ca cntr2
COc1ccc(-n2c(SCC(=O)Nc3cc(C)on3)nc3c(c2=O)SCC3)cc1	i	i	i	i	-4.59*	i	i	i	i
O=C(c1ccc(Cl)cc1)N1CCC(O)(CSc2ccc(Cl)cc2Cl)CC1	i	i	i	i	i	.	.	.	.
COc1cc2c(cc1OC)N1C(=O)CC(OCC(=O)O)C3C4CC5(CCN5C(=O)C4=O)C2C31 (stereo not drawn)	i	i	i	i	-5.97*	i	i	i	i
COc1ccc(-n2nc3c(c2NC(=O)COc2cccc(OC)c2)CS(=O)(=O)C3)cc1	i	i	i	i	-7.52*	i	i	i	i
CC1CCN(C(C(=O)Nc2ccc(C(C)C)cc2)c2ccc3c(c2)OCO3)CC1 (stereo not drawn)	i	i	i	i	-5.36*	i	i	i	i
Cc1ccc(-c2nc(CS(=O)CC(=O)NCCN(CC(C)C)CC(C)C)c(C)o2)cc1 (stereo not drawn)	i	i	i	i	i	.	.	.	.
COC1CCN(C(=O)CC2C(=O)NCCN2CC2CCCCC2)CC1 (stereo not drawn)	i	i	i	i	-5.31*	i	i	i	i
Cc1ccc(C(=O)NCC(c2ccc(F)cc2)N2CCOCC2)cc1 (stereo not drawn)	i	i	i	i	i	.	.	.	.
Cc1cc2c3nonc3ccc2n1-c1ccccc1	i	i	i	i	-5.19*	83.6%*	i	i	i
O=c1cc(NS(=O)(=O)c2ccccc2)nc(SCc2c(Cl)cccc2Cl)[nH]1	i	i	i	i	-5.14*	i	i	i	i
Cc1nn(C(C)C(=O)NC2C(=O)N3C(C(=O)O)=C(CSc4nnnn4C)CSC23)cc1Cl (stereo not drawn)	i	i	i	i	i	.	.	.	.
CS(=O)(=O)c1ccccc1C(=O)NCCC(c1ccccc1)c1ccccc1	i	i	i	i	i	.	.	.	.
COC(=O)c1[nH]c2ccc(F)cc2c1NC(=O)CCN1CCN(C(=O)c2ccco2)CC1	i	.	i	.	.	.	.	.	.
CCCCN1C(=O)C(NC(C)=O)c2cc(Br)ccc21 (stereo not drawn)	i	i	i	i	i	.	.	.	.
Cc1ccccc1C(=O)Nc1cccc(NC(=S)NC(=O)c2cccs2)c1	i	i	i	i	i	.	.	.	.
COc1ccccc1CCNC(=O)C(=O)NCCC1CCCCN1S(=O)(=O)c1ccccc1 (stereo not drawn)	i	i	i	i	i	.	.	.	.
